PKA-R1A activ = activates the PKA-R1A holoenzyme complex; actives 0.083% (n = 340,000); P00514+P68181; activation, % at 11.4 µM; AID 504707; PKA-R1A dissociation, Cy5-IP20 fluorescence polarization; scaled: DMSO 0%, 113 µM cGMP 100%;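 active = percent activation above the mean of all tested compounds plus 3 SD, cut at about 19% in these data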;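 note: higher means more PKAc released from R1A so a rise in polarization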
SR-BI HDL uptake = mouse SR-BI HDL lipid transfer inhibition | Q61009 | ldlA[mSR-BI] CHO cells, DiI-HDL uptake fluorescence, 3 h | inhibition, % at 12.5 µM | actives 0.96% (n = 320,000) | AID 488896;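 active = mean replicate inhibition of at least 70% and a set share of replicates each scoring 70 or more; inconclusive = meets just one of the two criteria; inactive = fails both criteria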
SR-BI uptake up = SR-BI HDL lipid transfer activation. activation, % at 12.5 µM. actives 0.096% (n = 320,000). AID 504775. CHO ldlA[mSR-BI] cells, DiI-HDL uptake fluorescence, 3 h; 100 = double the neutral-control signal;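 active = mean replicate activation of at least 60% and every replicate at or above 60%; inconclusive = mean or all-replicate condition met, but not both; inactive = mean below 60% and not all replicates reaching 60%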
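system = CHO ldlA[mSR-BI] cells, LDL receptor-null, SR-BI overexpressing | medium = Ham's F12 with 0.5% BSA, HEPES 25 mM, pH 7.4 | probe or stimulus = DiI-HDL 10 µg/mL | compound dosing = single-point compound dose | incubation = compound exposure 3 h, 37 °C | technique = DiI fluorescence, bottom read | read-out = cell-associated DiI fluorescence as measure of HDL uptake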
dFosB act-1 = enhances mouse delta FosB homodimer DNA binding | activation, % at 25 µM | actives 0.99% (n = 340,000) | P13346 | purified delta FosB, TAMRA-CDK5 oligo fluorescence polarization; percent of positive-control signal above neutral wells;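 active = mean activation above about 17%, with every replicate also reaching it, limit read from the data, passing the limit was not always enough; inconclusive = only one of the two conditions met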
Target sequence (P13346 whole entry, looked up): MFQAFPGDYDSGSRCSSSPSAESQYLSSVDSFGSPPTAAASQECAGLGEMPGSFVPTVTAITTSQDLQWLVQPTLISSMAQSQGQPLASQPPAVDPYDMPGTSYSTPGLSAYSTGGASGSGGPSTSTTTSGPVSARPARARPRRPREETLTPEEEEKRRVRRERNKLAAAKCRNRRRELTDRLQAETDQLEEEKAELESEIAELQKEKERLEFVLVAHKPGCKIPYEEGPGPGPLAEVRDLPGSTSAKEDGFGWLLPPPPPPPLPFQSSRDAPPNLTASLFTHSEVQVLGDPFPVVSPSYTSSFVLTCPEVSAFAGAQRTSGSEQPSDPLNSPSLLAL
PKA-R2B act = activators of human PKA-R2B complex; PKA-R2B holoenzyme dissociation, Cy5-IP20 fluorescence polarization; R2B truncated from residue 108, S112A mutant; 0% DMSO only, 100% 113 µM cGMP; activation, % at 11.4 µM; actives 0.079% (n = 340,000); AID 504700;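 active = activation above a cutoff set at the mean over all compounds plus 3 SD, cut at about 18% in these data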;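 note: higher means more holoenzyme dissociation and a rise in polarization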
CDK5 inh = CDK5/p35 (human) kinase inhibition; actives 0.01% (n = 330,000); AID 488839; Recombinant CDK5/p35, ADP-Glo luminescence, 60 min; Q00535+Q15078; inhibition, % at 10 µM;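 active = highest replicate inhibition of at least 50% and at least 75% of replicates reaching 50%; inconclusive = only one of the two criteria met; inactive = both criteria failed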
dFosB act-2 = enhances mouse delta FosB homodimer binding to DNA; shares compounds with dFosB act-1; purified delta FosB, TAMRA-CDK5 oligo fluorescence polarization; normalised: neutral wells 0, positive control 100; activation, % at 24.9 µM; 2,400 tested, under 10 active;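 active = highest replicate activation at or above 34% and every replicate reaching that threshold; inconclusive = meets only one of the two criteria; inactive = meets neither criterion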;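 note: higher polarization means more probe DNA bound by delta FosB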
Hits are given with their value. Hits are enriched below; roughly 2.1% of the tested compounds scored in any of these assays.

How did O=C1COc2ccc(C(=O)CSc3nc4ccccc4c(=O)n3-c3ccc(Cl)c(Cl)c3)cc2N1 do in these assays?
PKA-R1A activ: inactive; SR-BI HDL uptake: inactive; SR-BI uptake up: inactive; dFosB act-1: 56; PKA-R2B act: inactive; CDK5 inh: inactive; dFosB act-2: inactive

Results for CC(=O)N1CCN(C(=O)c2cccc(S(=O)(=O)N3CCN(c4ccccc4)CC3)c2)CC1 ?
PKA-R1A activ: inactive; SR-BI HDL uptake: inactive; SR-BI uptake up: inactive; dFosB act-1: inactive; PKA-R2B act: inactive; CDK5 inh: inactive

What do the screens show for `CCCCN([C@H](CO)C(C)C)S(=O)(=O)c1ccccc1Br`?
PKA-R1A activ: inactive; SR-BI HDL uptake: inactive; SR-BI uptake up: inactive; dFosB act-1: inactive; PKA-R2B act: inactive; CDK5 inh: inactive

Results for Oc1ccc(C[C@H]2CNC(=S)N2CC2CCCN2C[C@H](Cc2ccc(O)cc2)N2C[C@H](Cc3ccccc3)N(CCc3ccccc3)C2=S)cc1 (some centres not stated) ?
PKA-R1A activ: inactive; SR-BI HDL uptake: inactive; SR-BI uptake up: inactive; dFosB act-1: 65; PKA-R2B act: inactive; CDK5 inh: inactive; dFosB act-2: inactive

How did O=C(CCNC(=O)c1ccccc1Cl)NCCc1ccc(Cl)cc1 do in these assays?
PKA-R1A activ: inactive; SR-BI HDL uptake: inactive; SR-BI uptake up: inactive; dFosB act-1: inactive; PKA-R2B act: inactive; CDK5 inh: inactive

What do the screens show for `Cc1cc(C)cc(NC(=O)CSc2nnc(NC(=O)C3CC3)s2)c1`?
PKA-R1A activ: inactive; SR-BI HDL uptake: inactive; SR-BI uptake up: inactive; dFosB act-1: 28; PKA-R2B act: inactive; CDK5 inh: inactive; dFosB act-2: inactive

Results for COc1ccc(NC(=O)Nc2nnc(CC(=O)NCc3ccccc3)s2)cc1 ?
PKA-R1A activ: inactive; SR-BI HDL uptake: inactive; SR-BI uptake up: inactive; dFosB act-1: inactive; PKA-R2B act: inactive; CDK5 inh: inactive

Results for O=C(OC1CCOC1=O)c1ccc(Cl)c(S(=O)(=O)N2CCOCC2)c1 (configuration not stated) ?
PKA-R1A activ: inactive; SR-BI HDL uptake: inactive; SR-BI uptake up: inactive; dFosB act-1: inactive; PKA-R2B act: inactive; CDK5 inh: inactive

Results for CC(=O)c1c(O)cc2c3c1OC(C)(C)C1CCC(C)(CC31)O2 (configuration not stated) ?
PKA-R1A activ: inactive; PKA-R2B act: inactive

How did CCC(C)(C)C1CCC2(CC1)NC(=O)N(CC(=O)Nc1nc(-c3ccc(C)cc3)cs1)C2=O (configuration not stated) do in these assays?
PKA-R1A activ: inactive; SR-BI HDL uptake: inactive; SR-BI uptake up: inactive; dFosB act-1: 34.5; PKA-R2B act: inactive; CDK5 inh: inactive; dFosB act-2: inactive

How did Cc1cccc(C(=O)Nc2cccc(C(=O)Nc3cc(C)ccn3)c2)c1 do in these assays?
PKA-R1A activ: inactive; SR-BI HDL uptake: inactive; SR-BI uptake up: inactive; dFosB act-1: inactive; PKA-R2B act: inactive; CDK5 inh: inactive

Results for CCN(CC)CCNC(=O)c1c(O)c2cc(OC)c(OC)cc2[nH]c1=O ?
PKA-R1A activ: inactive; SR-BI HDL uptake: inactive; SR-BI uptake up: inactive; dFosB act-1: 24; PKA-R2B act: inactive; CDK5 inh: inactive; dFosB act-2: inactive

What do the screens show for `COc1ccc(CCNc2ccc(C(CC(N)=O)NC(=O)c3cc(OC)ccc3OC)cc2[N+](=O)[O-])cc1` (configuration not stated)?
PKA-R1A activ: inactive; SR-BI HDL uptake: inactive; SR-BI uptake up: inactive; dFosB act-1: inactive; PKA-R2B act: inactive; CDK5 inh: inactive

Results for Cc1ccc2c(c1)N(CC(=O)NCC1CCCO1)C(=O)C(C(C)C)O2 (configuration not stated) ?
PKA-R1A activ: inactive; dFosB act-1: inactive; PKA-R2B act: inactive; CDK5 inh: inactive

How did COc1cc(C(=O)NCCc2ccc(S(N)(=O)=O)cc2)ccc1OCc1c(C)noc1C do in these assays?
PKA-R1A activ: inactive; SR-BI HDL uptake: inactive; SR-BI uptake up: inactive; dFosB act-1: 25.7; PKA-R2B act: inactive; CDK5 inh: inactive; dFosB act-2: inactive

Screening data: PubChem BioAssay, several laboratories
